Measurements: the EternaBench riboswitch data

System: MS2 coat protein
Assay: apparent Kd, MS2 coat protein; higher = weaker binding; RNA-MaP array; FMN 200 µM where present
Outline: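 Stalled E. coli RNA polymerase transcribed each design on Illumina sequencing-chip clusters. The clusters were titrated with SNAP-549-labelled MS2 coat protein, starting at 0.7 or 1.5 nM and doubling up to 3 µM, first without ligand and then with constant ligand, in 100 mM Tris-HCl pH 7.5, 80 mM KCl, 4 mM MgCl2, BSA, DTT, yeast tRNA and Tween-20. Green signal was normalised to red-channel RNA signal and to the control-cluster median Fmax. The apparent Kd is the median of filtered binding-curve fits made for each cluster.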

[1] = designed as: ON switch for flavin mononucleotide, no ligand
[2] = ligand present: flavin mononucleotide, designed as: ON switch for flavin mononucleotide
[3] = designed as: OFF switch for flavin mononucleotide, no ligand
[4] = ligand present: flavin mononucleotide, designed as: OFF switch for flavin mononucleotide

Sequence	apparent Kd [1]	apparent Kd [2]	apparent Kd [3]	apparent Kd [4]
GUAUAUAUUACAUGAGGAUCACCCAUGUCAGAACGGGUAAUCAGAAGGUAUUAUUAGAGAAAGAGUAAGGAUAUGAUUAUAUAC	622 nM	181 nM	–	–
UUGGACUACGUAGGAUAUGUAGGAUAUUCCUACAUGAGGAUCACCCAUGUUAGCAUGUAAGUAGGACAGAAGGACGUGGUCCAU	540 nM	24.9 nM	–	–
GCCUUAUCUGUCAGGAUAUACAAUAAAAUAAUUUUGUAGAAGGGACAUGAGGAUCACCCAUGUACAUUACAUUG	–	–	58.3 nM	257 nM
GGGUUUGGAGGAUAUACAUGAGGAUCACCCAUGUAGGGUUUGGGUAUUCCCGGGCCCUGUAGAAGGCCGGGCCC	–	–	16.6 nM	20.4 nM
CGUCCGUGGGUAGUGAUCGUACAUGAGGAUCACCCAUGUGGGAAGGAUAUGCAUGCACGUGGACAGCAGAAGGUCCCACAACAA	–	–	154 nM	86 nM
GGGCCGUAGUAGAAGGGAUAUACGUUAGGUAUAUCAGGAUAUACAUGAGGAUCACCCAUGUUCUAACAGUGAUAGUCCUCCCUU	–	–	15.5 nM	33.1 nM
UGUCAUAUAUAGAAGGGUAGUAGGGUUUUACAUGAGGAUCACCCAUGUAUUAUAGGAUAUGUGUAAAGUUAUUAUUAAAGUAAA	–	–	29.1 nM	21.5 nM
CGGAUCGCAUGAGGAUAUGGUCAGCUUUGCUGACCAGAAGGCAUGUCAUAAGACAUGAGGAUCACCCAUGUAGUUAAGAUCCGA	576 nM	46.3 nM	–	–
CCAGCAAAAGUGAGGAUAUGCUGGUCCUUGGAUCAGCAGAAGGCACAUGAGGAUCACCCAUGUCGUGGAGCUGG	–	–	26.2 nM	55.3 nM
GUGUACGGAGGAUAUAUAUGGGCAGGCUGACCUGCAGCUUCACAUGAGGAUCACCCAUGUAGAAGGCUGUGCAC	–	–	31.6 nM	132 nM
AGAUAUAACUCAGGAUAUCAGCAUGGGUAGAUUACAUGAGGAUCACCCAUGUGCAUGUCCCGGCAUGAGAAGGGAGUAACGCAA	81.8 nM	27.4 nM	–	–
AUUAAUUUGUAGAAGGACGACUAUUAAUAUUUCGUAGGAUAUACUAUUUACAUGAGGAUCACCCAUGUUUAAAUGGAACAAUGU	–	–	8.1 nM	11.8 nM
UUUAUAAAGAUAGGAUAUUGUAUAAUAAUUUAAUAAGAAGGAUCACACAUGAGGAUCACCCAUGUAUGAGGAUCACCCAUGUAU	–	–	19.7 nM	20.3 nM
GGGCCCGGAGGAUAUACAAUGGGCCCGGGAAACCGGGUUUUACAUGAGGAUCACCCAUGUAGAAGGCCGGGUUU	–	–	14.5 nM	15.4 nM
UAUAUAUAAUAUAUUAACAUGAGGAUCACCCAUGUCGCUAGACAGGAUAUAUUUAAUAUUAUAAAGUAGAAGGGUCAUAUAAUU	50.5 nM	64.8 nM	–	–
UCACGGGACUAAGGAUAUACAUGAUCCAUUUUUGUAGAAGGUAGAAUGUUAGAUCAUAAACUAAACAUGAGGAUCACCCAUGUU	–	–	23.5 nM	22.5 nM
GCAGAGCUAGGAUAUGCUGGGCUGCAGUAAAAUGGUCACUCACAUGAGGAUCACCCAUGUAGAAGGAGCAGUGU	–	–	26.5 nM	40 nM
AACGCUAGACUAGGAUAUCGUUUACAUGAGGAUCACCCAUGUAAAGGGUAUUGUCGUCAUACGAACGAGAAGGAGUCGGUAAAU	–	–	10.4 nM	26.5 nM
UGUCCAUAGCAGAAGGACAUGAGGAUCACCCAUGUAAUCAUACAAAUAAAUGUAGGAUAUGCUAUGGACUAAGAGCGAAAGCUC	–	–	6.24 nM	7.26 nM
AAGGUGUAAGGAUAUGCUGCUCGUCACUUGCGUGAUGAGUAGCAGAAGGUACAUGAGGAUCACCCAUGUAAAGA	–	–	32.5 nM	38.2 nM
AUUUUAUAAUAGAAGGAGGACUUCAUGAGGAUCACCCAUGUGUUGGUACUUAGGAUAUGUAAUAACAUGAGGAUCACCCAUGUC	55.9 nM	49.8 nM	–	–

Sequence	apparent Kd [1]	apparent Kd [2]	apparent Kd [3]	apparent Kd [4]
AAGAAACAUGAGGAUCACCCAUGUGAGGAUAUGAAAAAGAAAAGAAAAGAAAGAAGGUUCAGAAGGCACAAAGG	–	–	32.8 nM	64.8 nM
GGAAAACAUGAGGAUCACCCAUGUGAGGAUAUCGAUGUCCAAGAAAAAGUGCGGGACUCGAGAAGGCACUUGGA	–	–	58.9 nM	36.8 nM
AAAAAGCGAGGAUAUACAUGAGGAUCACCCAUGUCAAAAGAAUAUAAAGAAAUAGGAAGUAGAAGGCGCAAAAA	–	–	55.9 nM	56 nM
AAUCAGUCAGGAUAUCGUUAAUUUAAUUGUUUGUUUUAGUUCGAGAAGGGACAUGAGGAUCACCCAUGUACUCA	–	–	23.1 nM	28.8 nM
GGAAAUCAUGUAGGAUAUGCAUGGCGAAGCUACGCAGAAGGACAUGAGGAUCACCCAUGUUAUAGCGUCCGAGAAGGGAUGCAA	–	–	40 nM	218 nM
AAUGGCGCGAUAGCGCUAAUUAAAACAUGAGGAUCACCCAUGUAGGAUAUCCUACCGAAAUGGUAGGAGAAGGACAAGCAAUGA	–	–	23.5 nM	18.7 nM
GACUUGUCAGGAUAUCUUACAUUUGCAUCGUAGUUACCAUUGGAGAAGGGACAUGAGGAUCACCCAUGUUUGGC	–	–	25.6 nM	23.9 nM
AUGCUAGUGUGAGGAUAUCAACAUGAGGAUCACCCAUGUUGGAAGUACACGACAUGCGGUACAGGUGAGAAGGUACAUUAGCAU	–	–	27.4 nM	53.2 nM
AAGGAUCGAGGAUAUACAUAGAUACAGAUACAUGUAUACGUACAUGAGGAUCACCCAUGUAGAAGGCGAUCAUA	–	–	37.1 nM	214 nM
CCUAUGUGAGGAUAUGUCUGGUCUUCUUUUAUUUUUUACAGACAGAAGGCACAUGAGGAUCACCCAUGUCAGAC	–	–	23.2 nM	64.7 nM
UGUCGGAGCAGAGGAUAUUACAUGAGGAUCACCCAUGUAAAUGGAAUAAGCUGGAAACAGCAAUGUAAGAAGGCUGCUCCGACA	–	–	70.2 nM	619 nM
AAAUUUUGUCAAGGAUAUGUAUAAAAGAGAAGAAAACAUGAGGAUCACCCAUGUAUAUGGUGGGAACAGAAGGUGAUUAAGUAA	–	–	354 nM	271 nM
UAAUUGUGAGGAUAUUCGUAGUUCUCGGAGACGAGAAUUACGGAGAAGGCACAUGAGGAUCACCCAUGUUCCUU	–	–	18.3 nM	96.1 nM
CUCCUACAUGAGGAUCACCCAUGUCAGGAUAUCUCAGUGGCACCUAAAUUCGCCACCCAGAGAAGGGACGUGCA	–	–	13.9 nM	16.6 nM
GCCUCAUAGUAGAAGGGACUUAGACAGUAAAGUUUAUAGAGGAAAUAACAUGAGGAUCACCCAUGUCAGGAUAUACUAAGAGGC	–	–	7.42 nM	9.47 nM
AUAAUACAUGAGGAUCACCCAUGUAAUUUAACUUGUAAGAUCAAGGAUAUCAGCUCGAUUAGAGCUGAGAAGGUGAUCACAUGU	154 nM	229 nM	–	–
AGCAGACGAGGAUAUGAUAAAGAUCACAUGAGGAUCACCCAUGUAGCGUCGAUAGACGCAUCAGAAGGCGUCUGCU	–	–	16.1 nM	16.5 nM
CAGCUCUGAGGAUAUCCAUCCUCCUACAUGAGGAUCACCCAUGUUUCCCUCUGGGUUUUCGGAGAAGGCAGUUAUU	–	–	238 nM	459 nM
GUAUCUUACCAAGGAUAUUUAAGAUUAGUGUAGACAUGAGGAUCACCCAUGUGGCCUUAGUCACGGGAGAAGGUGGUUUGAUAC	312 nM	70.9 nM	–	–
UGUCGGAGCAGAGGAUAUUACAUGAGGAUCACCCAUGUAUGAAGCAAUAGCUGGAAACAGCAAUGUAAGAAGGCUGCUCCGACA	–	–	5.7 nM	7 nM
GAAAACAUAGGAUAUACAUGAGGAUCACCCAUGUUAAAAUAAAGAAAGGGAGAAAUAAGUAGAAGGAUGAAAAA	–	–	33.8 nM	34.2 nM
